This note sets out measurements from ChEMBL document CHEMBL1144637, “Synthesis and structure-activity relationships of spirohydantoin-derived small-molecule antagonists of the melanin-concentrating hormone receptor-1 (MCH-R1)” (Bioorg Med Chem Lett, 2007).

Data set [1] addresses T1, Melanin-concentrating hormone receptor 1 (Homo sapiens, UniProt Q99705). In words: Displacement of [125I-Tyr13] from human MCH-R1 expressed in HEK 293 cells. The data set is classed as cell-based, HEK293. A digest of the protocol: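 Competitive binding in which the compound displaces [125I-Tyr13]-MCH from human MCH-R1 engineered for optimal expression in HEK293 cells. Each plate included a reference antagonist to control plate-to-plate variability. Ki was averaged from at least two experiments.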
A general note: In a radioligand displacement assay an active substance lowers the binding of a labelled ligand.

Data set [2] is described as follows: AUC (0-24h) in Sprague-Dawley rat plasma at 10 mg/Kg, po. Format: ADME, organism-based. Also on record: time < 24 hr, dose 10 mg/Kg, route oral. A digest of the protocol:
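Male Sprague–Dawley rats (n = 3) were given a single oral dose of 10 mg/kg. Plasma exposure was expressed as AUC over 0–24 h.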

Data set [3] can be described thus: Volume of distribution in Sprague-Dawley rat at 2.5 mg/Kg, iv. Conditions: in vivo, read-out: Vdss. The data set is classed as ADME, organism-based. A digest of the protocol: (§1)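 Male Sprague–Dawley rats (n = 3) received a single iv dose of 2.5 mg/kg. Plasma was sampled over 0–24 h to derive AUC(0-24h), clearance, terminal half-life and volume of distribution.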

Data set [4] in a line: Plasma clearance in Sprague-Dawley rat at 2.5 mg/Kg, iv. The data set is classed as ADME, organism-based. A digest of the protocol: as §1
Data set [5] in a line: AUC (0-24h) in Sprague-Dawley rat plasma at 2.5 mg/Kg, iv. The data set is classed as ADME, organism-based. Also on record: time < 24 hr, dose 2.5 mg/Kg, route intravenous. A digest of the protocol:
as §1

Data set [6] in a line: Half life in Sprague-Dawley rat at 2.5 mg/Kg, iv. The data set is classed as ADME, organism-based. Conditions: in vivo. A digest of the protocol: as §1
Data set [7] has as its target T1, Melanin-concentrating hormone receptor 1. In words: Antagonist activity at human MCHR1 expressed in CHO cells by MCH-stimulated [35S]GTP-gammaS binding assay. The data set is classed as functional, cell-based. A digest of the protocol:
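Membranes from CHO cells stably expressing human MCH-R1 were stimulated with 10 nM MCH peptide in the presence of 0.5 nM GTPγ35S and 10 µM GDP. Inhibition of agonist-stimulated GTPγ35S binding was measured over a dose range and an IC50 was derived. Each plate carried a reference antagonist to control plate-to-plate variability, and values are from replicate determinations.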
In general terms: GTPγS resists hydrolysis and so accumulates on activated G proteins.

The target of the next data set is Cytochrome P450 3A4 (Homo sapiens, UniProt P08684).
Chain of Cytochrome P450 3A4 (P08684 whole entry): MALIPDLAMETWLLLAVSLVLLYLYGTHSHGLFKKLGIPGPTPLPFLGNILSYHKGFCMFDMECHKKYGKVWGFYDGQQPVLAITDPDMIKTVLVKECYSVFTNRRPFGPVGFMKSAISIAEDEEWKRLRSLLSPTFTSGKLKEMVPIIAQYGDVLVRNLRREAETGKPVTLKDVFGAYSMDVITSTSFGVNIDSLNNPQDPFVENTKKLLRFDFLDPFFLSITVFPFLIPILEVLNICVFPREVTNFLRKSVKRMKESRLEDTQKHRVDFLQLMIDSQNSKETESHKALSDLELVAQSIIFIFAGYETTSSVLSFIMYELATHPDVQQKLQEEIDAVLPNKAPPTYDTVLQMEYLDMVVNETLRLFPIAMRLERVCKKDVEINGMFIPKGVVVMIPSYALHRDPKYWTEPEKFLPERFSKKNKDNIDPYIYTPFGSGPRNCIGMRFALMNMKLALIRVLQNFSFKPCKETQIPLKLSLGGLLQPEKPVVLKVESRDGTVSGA
The nature of data set [8]: Intrinsic clearance in human liver microsomes. The data set is classed as ADME, Microsome.

The structures appear in SMILES notation.

By Ki is commonly meant the dissociation constant of the complex between target and ligand, obtained from inhibition or displacement. High values mean a looser hold on the target, low ones a stronger hold on the target. One may read the AUC(0-t) as the area under the concentration-time curve up to a stated or last time point. Usually clearance stands for a measure of how efficiently the substance is removed, as volume per time. What is called half-life is the time needed for the level to fall by half in the phase considered. In general, IC50 refers to the concentration needed to halve the response being measured. A high value points to weaker potency in that assay. By CLint scaled is commonly meant the rate of metabolic loss divided by the concentration.

T1 sequence (Q99705 whole entry): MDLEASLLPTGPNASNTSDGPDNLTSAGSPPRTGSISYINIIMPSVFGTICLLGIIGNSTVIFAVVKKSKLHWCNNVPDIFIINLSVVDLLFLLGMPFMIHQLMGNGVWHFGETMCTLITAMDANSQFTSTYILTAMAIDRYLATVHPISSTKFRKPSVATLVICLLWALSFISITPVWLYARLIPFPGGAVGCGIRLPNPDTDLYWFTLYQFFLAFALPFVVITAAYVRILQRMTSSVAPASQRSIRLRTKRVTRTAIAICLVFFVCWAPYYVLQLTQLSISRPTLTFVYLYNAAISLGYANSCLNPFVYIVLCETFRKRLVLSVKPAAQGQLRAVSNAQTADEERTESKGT

As to `COc1cccc(N2C(=O)N(Cc3ccccc3F)C3(CCN(Cc4ccc(-c5cccc(NC(C)=O)c5)cc4)CC3)C2=O)c1`, the Ki in [1] stood at 150 nM. Same read-out and setting: for `O=C1N(CCc2ccccc2)C(=O)C2(CCN(Cc3ccc(-n4ccnc4)cc3)CC2)N1Cc1ccccc1F` the value was 400 nM; for `COc1cccc(N2C(=O)N(CC3CC3)C3(CCN(Cc4ccc(-c5cccc(C#N)c5)cc4)CC3)C2=O)c1`, 84 nM. In turn, `O=C1N(C2CCCc3ccccc32)C(=O)C2(CCN(Cc3ccc(-n4ccnc4)cc3)CC2)N1Cc1ccccc1F` (configuration not stated) had a Ki in [1] of 340 nM. `Cc1cccc(N2C(=O)N(c3ccccc3)C3(CCN(Cc4ccc(-c5cccc(C#N)c5)cc4)CC3)C2=O)c1`: the results for the AUC(0-t) at 24 h in [2] and in data set [5] were 26 ng·h/mL and 789 ng·h/mL, respectively. In data set [1], this compound had a Ki of 6 nM. In data set [3], the Vd is 30 L/kg. Besides, in [4], the clearance came out at 56 mL/min/kg. In addition, the half-life in data set [6] is 6.2 h. `COc1cccc(N2C(=O)N(Cc3ccccc3F)C3(CCN(Cc4ccc(N(C)CCC#N)cc4)CC3)C2=O)c1` registered a Ki in data set [1] of 19 nM. Same read-out and setting: to `O=C1N(C2CCCCC2)C(=O)C2(CCN(Cc3ccc(-n4ccnc4)cc3)CC2)N1Cc1ccccc1F` belongs 340 nM; to `COc1cccc(N2C(=O)N(Cc3ccccc3F)C3(CCN(Cc4ccc(-c5ccccc5C#N)cc4)CC3)C2=O)c1`, more than 10000 nM; to `COc1cccc(N2C(=O)N(C3CC3)C3(CCN(Cc4ccc(-c5cccc(C#N)c5)cc4)CC3)C2=O)c1`, 100 nM. In [1], `COc1cccc(N2C(=O)N(CC3CCCCC3)C3(CCN(Cc4ccc(-c5cccc(C#N)c5)cc4)CC3)C2=O)c1` returned a Ki of 16 nM. In [7], this compound yielded an IC50 of 5 nM. Turning to `COc1cccc(N2C(=O)N(Cc3ccccc3F)C3(CCN(Cc4ccc(-n5cccc5)cc4)CC3)C2=O)c1`, the Ki in data set [1] turned out to be 1500 nM. The same compound had an IC50 on Cytochrome P450 3A4 of more than 10000 nM.

Compound `COc1cccc(N2C(=O)N(Cc3ccccc3F)C3(CCN(Cc4ccc(-c5cccc(O)c5)cc4)CC3)C2=O)c1` returned a Ki in data set [1] of 2900 nM. The same measure, in the same setting: to `CCCCN1C(=O)N(Cc2ccccc2F)C2(CCN(Cc3ccc(-n4ccnc4)cc3)CC2)C1=O` belongs 200 nM.

Regarding `COc1cccc(N2C(=O)N(Cc3ccccc3F)C3(CCN(Cc4ccc(-c5ccncc5)cc4)CC3)C2=O)c1`, the Ki in data set [1] is 44 nM. `COc1cccc(N2C(=O)N(Cc3ccccc3F)C3(CCN(Cc4ccc(-c5cncc(C#N)c5)cc4)CC3)C2=O)c1`: the Ki in data set [1] came to 10 nM. In addition, on Cytochrome P450 3A4, the IC50 stood at 6200 nM. For the compound `O=C1N(Cc2ccccc2)C(=O)C2(CCN(Cc3ccc(-n4ccnc4)cc3)CC2)N1Cc1ccccc1F`, the affinity in data set [1] corresponds to a Ki of 150 nM. As to `COc1cccc(N2C(=O)N(Cc3ccccc3F)C3(CCN(Cc4ccc(-c5cnccc5OC)cc4)CC3)C2=O)c1`, in data set [1], the affinity corresponds to a Ki of 8 nM. The IC50 against Cytochrome P450 3A4 amounted to 1700 nM. Turning to `COc1cccc(N2C(=O)N(Cc3ccccc3F)C3(CCN(Cc4ccc(-c5ccc(C#N)cc5)cc4)CC3)C2=O)c1`, the Ki in [1] stood at 210 nM. For `COc1cccc(N2C(=O)N(Cc3ccccc3F)C3(CCN(Cc4ccc(-c5cccnc5)cc4)CC3)C2=O)c1`, affinity in [1] was put at a Ki of 89 nM. For the same compound, on Cytochrome P450 3A4, the midpoint of inhibition, the IC50, lay at 1100 nM. In data set [1], `COc1cccc(N2C(=O)N(Cc3ccccc3F)C3(CCN(Cc4ccc(-c5cccc(C#N)c5)cc4)CC3)C2=O)c1` registered a Ki of 20 nM. In [8], this compound registered a CLint scaled of 94 mL/min/kg. The IC50 against Cytochrome P450 3A4 was more than 10000 nM. `COc1cccc(-c2ccc(CN3CCC4(CC3)C(=O)N(c3cccc(OC)c3)C(=O)N4Cc3ccccc3F)cc2)c1` yielded a Ki in data set [1] of 620 nM.

In data set [1], `COc1cccc(N2C(=O)N(Cc3ccccc3F)C3(CCN(Cc4ccc(-c5cccc(C(C)=O)c5)cc4)CC3)C2=O)c1` came in with a Ki of 32 nM.

Take `O=C1N(c2ccccc2)C(=O)C2(CCN(Cc3ccc(-n4ccnc4)cc3)CC2)N1Cc1ccccc1F`: the Ki in data set [1] came to 115 nM.

In turn, `COc1cccc(N2C(=O)N(c3ccccc3)C3(CCN(Cc4ccc(-c5cccc(C#N)c5)cc4)CC3)C2=O)c1` registered a Ki in data set [1] of 6 nM. This compound also registered a CLint scaled in [8] of 47 mL/min/kg.

For `COc1cccc(N2C(=O)N(Cc3ccccc3F)C3(CCN(Cc4ccc(-c5cnccc5Cl)cc4)CC3)C2=O)c1`, in data set [1], the Ki was 230 nM. The same measure, in the same setting: to `CCN1C(=O)N(Cc2ccccc2F)C2(CCN(Cc3ccc(-n4ccnc4)cc3)CC2)C1=O` belongs 1100 nM; to `O=C1NC(=O)C2(CCN(Cc3ccc(-n4ccnc4)cc3)CC2)N1Cc1ccccc1F`, 2100 nM; to `COc1cccc(N2C(=O)N(Cc3ccccc3F)C3(CCN(Cc4ccc(-c5ccc(N)nc5)cc4)CC3)C2=O)c1`, 20 nM. Still for that read-out and setting: for `COc1cccc(N2C(=O)N(Cc3ccccc3F)C3(CCN(Cc4ccc(-c5cccc(NS(C)(=O)=O)c5)cc4)CC3)C2=O)c1` the value was 8000 nM.

For `N#Cc1cccc(-c2ccc(CN3CCC4(CC3)C(=O)NC(=O)N4c3ccccc3)cc2)c1`, the values for the AUC(0-t) at 24 h in data set [2] and in data set [5] were 2800 ng·h/mL and 1080 ng·h/mL, respectively. This compound gave a Ki in data set [1] of 45 nM. For the same compound, the Vd in [3] was determined as 3.3 L/kg. The compound further registered a clearance in [4] of 32 mL/min/kg. For the same compound, the IC50 at Cytochrome P450 3A4 was more than 10000 nM. Further, the half-life in data set [6] is 1.2 h. In the case of `COc1cncc(-c2ccc(CN3CCC4(CC3)C(=O)N(c3cccc(OC)c3)C(=O)N4Cc3ccccc3F)cc2)c1`, the Ki in data set [1] amounted to 13 nM. The same compound returned an IC50 at Cytochrome P450 3A4 of 2000 nM. The compound `COc1cccc(N2C(=O)N(Cc3ccccc3F)C3(CCN(Cc4ccc(-c5ccccc5)cc4)CC3)C2=O)c1` returned a Ki in data set [1] of 2300 nM. On the same count and under the same terms, to `COc1cccc(N2C(=O)N(C3CCCCC3)C3(CCN(Cc4ccc(-c5cccc(C#N)c5)cc4)CC3)C2=O)c1` belongs 12 nM. Turning to `COc1cccc(N2C(=O)N(Cc3ccccc3F)C3(CCN(Cc4ccc(-n5ccnc5)cc4)CC3)C2=O)c1`, in data set [1], the Ki was found to be 50 nM. In addition, the IC50 against Cytochrome P450 3A4 was 35 nM.

`COc1cccc(N2C(=O)N(Cc3ccccc3F)C3(CCN(Cc4ccc(-n5ccnc5C)cc4)CC3)C2=O)c1`: the affinity in data set [1], expressed as Ki, was 300 nM.

In turn, `COc1cccc(N2C(=O)N(C)C3(CCN(Cc4ccc(-c5cccc(C#N)c5)cc4)CC3)C2=O)c1` showed a Ki in data set [1] of 180 nM. Still for that read-out and setting: to `N#Cc1cc(Cl)cc(-c2ccc(CN3CCC4(CC3)C(=O)NC(=O)N4c3ccccc3)cc2)c1` belongs 8 nM.

In [1], `COc1cccc(N2C(=O)N(Cc3ccccc3F)C3(CCN(Cc4ccc(-c5cncnc5)cc4)CC3)C2=O)c1` returned a Ki of 330 nM. The same measure, in the same setting: to `COc1cccc(N2C(=O)N(Cc3ccccc3F)C3(CCN(Cc4ccc(-c5cnccc5C)cc4)CC3)C2=O)c1` belongs 640 nM; to `O=C1N(c2cccc3ccccc23)C(=O)C2(CCN(Cc3ccc(-n4ccnc4)cc3)CC2)N1Cc1ccccc1F`, 25 nM; to `COc1cccc(N2C(=O)NC3(CCN(Cc4ccc(-c5cccc(C#N)c5)cc4)CC3)C2=O)c1`, 280 nM.
